IMP-1 inh = inhibitors of Pseudomonas aeruginosa IMP-1 metallo-beta-lactamase. purified IMP-1, nitrocefin hydrolysis, epi-absorbance fluorescence. inhibition, % at 5.6 µM. hit rate 0.45% among 290,000. AID 1556;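 active = inhibition above the mean plus 3 SD of all compounds in the same screening run, cut at about 4.5% in these data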
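Material – recombinant IMP-1 enzyme, purified · Amount – IMP-1 0.2 nM before substrate addition · Medium – HEPES buffer pH 7.1 with ZnSO4 and Brij 35 · Timing – 25 °C, 15 min preincubation, 25 min reaction · Measured by – plate fluorescence quenching by hydrolysis product, ex 480/em 530 nm · Read-out – percent enzyme inhibition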
ANO1 block = mouse TMEM16A channel inhibition, primary screen | HEK293 TMEM16A/YFP iodide influx fluorescence, ionomycin | normalized B-score (activity score, 25-100; higher = stronger inhibition) at 10 µM | hit rate 1.2% among 310,000 | AID 588511;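 active = ratio plate-corrected score three or more library SD toward inhibition, starting fluorescence score within five deviations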;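 also: score derived from kinetic fluorescence span divided by baseline fluorescence per well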
CHT allo act = allosterically activates the human high affinity choline transporter; hit rate 0.49% among 310,000; B-score at 10 µM; CHT-expressing cells, membrane potential dye, choline EC20; active compounds read high; LV-AA mutant CHT in HEK293 cells; Q9GZV3;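 active = initial fluorescence not abnormally high and integrated response B-score, plate-corrected, over 3 SD above library mean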
Target sequence (Q9GZV3 whole entry, looked up): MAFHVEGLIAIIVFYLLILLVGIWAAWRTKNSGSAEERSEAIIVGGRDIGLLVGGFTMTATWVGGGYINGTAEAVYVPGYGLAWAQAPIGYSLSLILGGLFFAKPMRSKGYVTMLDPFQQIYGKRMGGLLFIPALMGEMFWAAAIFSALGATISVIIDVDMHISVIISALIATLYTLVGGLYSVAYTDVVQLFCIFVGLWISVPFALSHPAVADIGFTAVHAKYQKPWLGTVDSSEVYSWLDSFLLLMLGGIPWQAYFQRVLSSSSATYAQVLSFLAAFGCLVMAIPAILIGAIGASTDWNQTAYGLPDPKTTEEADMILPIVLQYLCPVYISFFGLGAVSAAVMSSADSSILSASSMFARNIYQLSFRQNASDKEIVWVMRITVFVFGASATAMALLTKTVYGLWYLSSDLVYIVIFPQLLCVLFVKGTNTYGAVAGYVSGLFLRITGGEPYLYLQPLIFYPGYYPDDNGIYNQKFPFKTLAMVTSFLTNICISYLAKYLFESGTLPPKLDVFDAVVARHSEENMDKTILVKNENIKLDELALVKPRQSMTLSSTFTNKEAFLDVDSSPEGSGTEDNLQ
TMEM16A act = activates or potentiates the mouse TMEM16A chloride channel; Q8BHY3; HEK293 TMEM16A/YFP-H148Q/I152L, iodide quench fluorescence; active compounds read low; B-score at 10 µM; hit rate 0.3% among 340,000; AID 623877;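 active = fluorescence-ratio B-score plate-corrected deviation score at least 3 library SD below zero, with starting fluorescence score within 5 deviations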;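 also: channel opened by trigger with iodide after compound preincubation; score built on the fluorescence ratio of max minus min over baseline; more negative score means more quench and so TMEM16A activation or potentiation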
CHT block = human CHT choline transport inhibition; CHT-expressing cells, membrane potential dye, choline response; active compounds read low; hit rate 0.86% among 310,000; B-score at 10 µM; Q9GZV3;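 active = B-score over 3 SD under the library average, and starting fluorescence ratio not unusually high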;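 also: choline stimulus applied at its EC90 after an EC20 pre-addition; B-score computed on integrated fluorescence ratio after choline addition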
VIM-2 inh = inhibitors of Pseudomonas aeruginosa VIM-2 metallo-beta-lactamase | purified VIM-2, nitrocefin hydrolysis, epi-absorbance fluorescence | inhibition, % at 5.6 µM | hit rate 0.89% among 290,000 | AID 1527;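 active = inhibition above the mean of all tested compounds plus 3 SD, cutoff set per screening run, cut at about 7.5% in these data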;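 also: red hydrolysis product quenches plate fluorescence so inhibitors raise well fluorescence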
CHT block conf = human CHT inhibition, confirmatory screen. hit rate 70% among 2,400. CHT-expressing cells, choline membrane potential dye; LV-to-AA substituted CHT, HEK293 cells. CHT activity remaining % of control (active compounds read low), % at 10 µM. shares compounds with CHT block;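 active = choline transporter activity left, mean of duplicates at 10 µM, below buffer-only control mean minus 3 SD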;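 also: depolarization triggered by choline at its EC90 following an EC20 pre-addition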
HEK293 MPD ctr = activity in parental HEK293 cells lacking CHT; shares compounds with CHT block; membrane potential dye, choline response; active = decrease or increase beyond buffer ±3SD; membrane potential ratio readout (active if shifted either direction beyond buffer ±3SD; no single direction) at 10 µM; hit rate 4% among 2,400; AID 493222;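 also: parental cells lack the transporter so any hit is non-specific; ratio is peak minus trough fluorescence over baseline after EC90 choline challenge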
Each line names hits and unclear results; the compound was inactive in the other large screens (follow-up assays come after a bar, where shown). Shown are actives, neighbours in structure and some others; about 3.4% of the full set was active somewhere.

CCn1c2ccccc2c(=O)c2ccccc21	CHT block -8.2 | CHT block conf 15% | HEK293 MPD ctr inactive
Cc1ccc2c(CN3CCCCC3)cc(=O)oc2c1C	none
Cc1n[nH]c(=O)c2c(NC(=O)CSc3nc4ccccc4c(=O)n3C(C)C)oc(C)c12	CHT block -10 | CHT block conf 48% | HEK293 MPD ctr inactive
O=C(N/N=C/c1ccsc1)c1c[nH]c2ccccc12	CHT block -7 | CHT block conf 69% | HEK293 MPD ctr inactive
COc1ccccc1-c1ccc(=O)n(CC(=O)NC2CCc3ccccc32)n1 (stereo unspecified)	CHT block -8.4 | CHT block conf inactive | HEK293 MPD ctr inactive
CCCCn1nc2cc(C(=O)N[C@H](C)C3CCCCC3)ccc2c1OCC	CHT block -11 | CHT block conf 5.4% | HEK293 MPD ctr inactive
Cc1ccc(-c2cccc(CN3CCN(C(C)C)C(CCO)C3)c2)o1 (stereo unspecified)	CHT block -5.3 | CHT block conf 37% | HEK293 MPD ctr inactive
CC1(C)c2[nH]c3ccccc3c2C[C@@H]2C(=O)N(Cc3ccccc3)C(=O)N21	CHT block -6.2 (no result: IMP-1 inh, VIM-2 inh) | CHT block conf 57% | HEK293 MPD ctr inactive
O=C(O)c1ccc2c(c1)N(Cc1ccc(F)cc1)C(=O)c1ccccc1S2	CHT block -5.22 | CHT block conf 63.9% | HEK293 MPD ctr inactive
CC1CC(C)CN(C(=O)C2CCN(S(=O)(=O)c3cccc4cccnc34)CC2)C1 (stereo unspecified)	none
Cn1c(SCc2nc3ccccc3s2)nnc1-c1cccs1	CHT block -5.1 | CHT block conf 56% | HEK293 MPD ctr inactive
Oc1c(Br)cc(/C=N/NC(=S)NCc2ccco2)cc1Br	CHT block -5.1 | CHT block conf 67% | HEK293 MPD ctr inactive
C=CCn1c(CSc2nc3ccccc3s2)nnc1SCC(=O)NCc1ccccc1	CHT block -5.62 | CHT block conf 62.3% | HEK293 MPD ctr inactive
CCc1ccc(CNC(=O)CCCn2c(=O)c3cccn3c3cccnc32)cc1	none
COc1ccc(CN2CCN(CC=C(C)C)C(CCO)C2)cc1Cn1cccn1 (stereo unspecified)	CHT block -6 | CHT block conf 64% | HEK293 MPD ctr inactive
COc1ccc(CC2SC(N)=NC2=O)cc1 (stereo unspecified)	none
O=C1c2ccccc2C(=O)c2c(Nc3ccc(CCO)cc3)ccc(O)c21	CHT block -7.4 | CHT block conf 67% | HEK293 MPD ctr inactive
CC(C)c1cc(C(=O)Nc2sc3c(c2C#N)CCC3)no1	none
CC1CCCCN1C(=O)c1ccc(C(=O)Nc2ccc(F)cc2)cc1 (stereo unspecified)	CHT block -6.43 (no result: IMP-1 inh, VIM-2 inh) | CHT block conf 45.0% | HEK293 MPD ctr inactive
CCC1Oc2ccc(C)cc2N(CC(=O)NCC2CCCO2)C1=O (stereo unspecified)	none
C=CCn1c(SCc2cc(=O)n3ccsc3n2)nc2ccccc2c1=O	none
COc1ccc(C)cc1NC(=O)CNC(c1ccccc1)c1ccc(C)cc1 (stereo unspecified)	none
CC(O)[C@@]1(O)CC[C@H]2[C@@H]3CC[C@H]4C[C@@H](O)CC[C@]4(C)C3=CC[C@@]21C (stereo partly specified)	none (no result: IMP-1 inh, VIM-2 inh)
COc1ccccc1NC(=O)/C(C#N)=C/c1ccc(OCCN2CCOCC2)c(OC)c1	CHT block -6 | CHT block conf inactive | HEK293 MPD ctr inactive
Cc1c(NC(=S)N/N=C/c2ccc(N(C)C)cc2)c(=O)n(-c2ccccc2)n1C	none
CCOc1ccc(-c2n[nH]c(C)c2Oc2ccccc2OC)c(O)c1	none
